Data as given in ChEMBL document CHEMBL5674868, “Cancer Cells Hijack PRC2 to Modify Multiple Cytokine Pathways” (PLoS One, 2015).
Activity calls are given as the source filed them. The calls are words filed in the database; no cut-off is given here.

Columns and labels:
Format in all cases: cell-based
[1] = target: Histone-lysine N-methyltransferase EZH2 (Homo sapiens) (UniProt Q15910); test: Inhibition of EZH2 in human HeLa cells assessed as effect on IRF1 mRNA level after 6 hrs by RT-PCR analysis in presence of IFN-gamma
In short: (§1)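 Cells were treated for two four-day cycles with 2 μM GSK343 or UNC1999, then left untreated or stimulated with human IFNγ for 6 h. mRNA was measured by reverse transcription quantitative PCR and normalized to β-actin. Three biological replicates were run per treatment group.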

[2] = target: Histone-lysine N-methyltransferase EZH2 (Homo sapiens) (UniProt Q15910); test: Inhibition of EZH2 in human A549 cells assessed as effect on PITX2 mRNA level after 6 hrs by RT-PCR analysis in presence of IFN-gamma; in short: as §1
[3] = target: Histone-lysine N-methyltransferase EZH2 (Homo sapiens) (UniProt Q15910); test: Inhibition of EZH2 in human A549 cells assessed as increase in LPS-induced TGF-A level for 24 hrs by multiplexing laser bead assay
In short: (§2)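 A549 cells were pretreated with vehicle or UNC1999 over two four-day cycles at 2 μM. They were seeded at 3×10^4/well, rested for 4 h, then exposed for 24 h to no stimulus, 5 μg/ml E. coli LPS or 10 U/ml TNFα. Secreted cytokines in the supernatants were quantified by a 41-plex laser bead assay.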

[4] = target: Histone-lysine N-methyltransferase EZH2 (Homo sapiens) (UniProt Q15910); test: Inhibition of EZH2 in human MCF7 cells assessed as increase in IFN-gamma-induced SUZ12-repressed ISGs mRNA level after 6 hrs by RT-PCR analysis
In short: (§3)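 Cells pretreated for two 4-day cycles with 2 µM GSK343 or UNC1999, then left unstimulated or given human IFNγ for 6 h. RNA reverse-transcribed and measured by quantitative PCR, normalized to β-actin. Three biological replicates per treatment group.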

[5] = target: Histone-lysine N-methyltransferase EZH2 (Homo sapiens) (UniProt Q15910); test: Inhibition of EZH2 in human A549 cells assessed as increase in TNF-alpha-induced TGFA level for 24 hrs by multiplexing laser bead assay; in short: as §2
[6] = target: Histone-lysine N-methyltransferase EZH2 (Homo sapiens) (UniProt Q15910); test: Inhibition of EZH2 in human A549 cells assessed as increase in TNF-alpha-induced CCL-5 level for 24 hrs by multiplexing laser bead assay; in short: as §2
[7] = target: Histone-lysine N-methyltransferase EZH2 (Homo sapiens) (UniProt Q15910); test: Inhibition of EZH2 in human A549 cells assessed as increase in IFN-gamma-induced SUZ12-repressed ISGs mRNA level after 6 hrs by RT-PCR analysis; in short: as §1
[8] = target: Histone-lysine N-methyltransferase EZH2 (Homo sapiens) (UniProt Q15910); test: Inhibition of EZH2 in human A549 cells assessed as increase in LPS-induced IL-6 level for 24 hrs by multiplexing laser bead assay; in short: as §2
[9] = target: Histone-lysine N-methyltransferase EZH2 (Homo sapiens) (UniProt Q15910); test: Inhibition of EZH2 in human MCF7 cells assessed as effect on PITX2 mRNA level after 6 hrs by RT-PCR analysis; in short: as §3
[10] = target: Histone-lysine N-methyltransferase EZH2 (Homo sapiens) (UniProt Q15910); test: Inhibition of EZH2 in human A549 cells assessed as increase in TNF-alpha-induced IL-8 level for 24 hrs by multiplexing laser bead assay; in short: as §2
[11] = target: Histone-lysine N-methyltransferase EZH2 (Homo sapiens) (UniProt Q15910); test: Inhibition of EZH2 in human A549 cells assessed as effect on HPRT mRNA level after 6 hrs by RT-PCR analysis; in short: as §1
[12] = target: Histone-lysine N-methyltransferase EZH2 (Homo sapiens) (UniProt Q15910); test: Inhibition of EZH2 in human HeLa cells assessed as decrease in H3K27me3 levels at 2 uM after 6 hrs by Western blot analysis
[13] = target: Histone-lysine N-methyltransferase EZH2 (Homo sapiens) (UniProt Q15910); test: Inhibition of EZH2 in human ASPC1 cells assessed as effect on HPRT mRNA level after 6 hrs by RT-PCR analysis; in short: as §1
[14] = target: Histone-lysine N-methyltransferase EZH2 (Homo sapiens) (UniProt Q15910); test: Inhibition of EZH2 in human A549 cells assessed as increase in LPS-induced IL-8 level for 24 hrs by multiplexing laser bead assay; in short: as §2
[15] = target: Histone-lysine N-methyltransferase EZH2 (Homo sapiens) (UniProt Q15910); test: Inhibition of EZH2 in human A549 cells assessed as increase in IL-1beta-induced IL-6 level for 24 hrs by ELISA
In short: (§4)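 A549 cells were pretreated for two four-day cycles with 2 μM UNC1999 or with DMSO. They were seeded at 3×10^4/well, allowed to settle for 4 h, then given the indicated concentrations of IFNγ, IL1β, LPS or TNFα for 24 h. Secreted IL6, IL8 or CXCL10 in the supernatant was measured by ELISA in duplicate. n = 3; ANOVA followed by Fisher test.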

[16] = target: Histone-lysine N-methyltransferase EZH2 (Homo sapiens) (UniProt Q15910); test: Inhibition of EZH2 in human A549 cells assessed as increase in LPS-induced IL-8 level for 24 hrs by ELISA; in short: as §4
[17] = target: Histone-lysine N-methyltransferase EZH2 (Homo sapiens) (UniProt Q15910); test: Inhibition of EZH2 in human ASPC1 cells assessed as increase in IFN-gamma-induced SUZ12-repressed ISGs mRNA level after 6 hrs by RT-PCR analysis; in short: as §1
[18] = target: Histone-lysine N-methyltransferase EZH2 (Homo sapiens) (UniProt Q15910); test: Inhibition of EZH2 in human A549 cells assessed as effect on IRF1 mRNA level after 6 hrs by RT-PCR analysis; in short: as §1
[19] = target: Histone-lysine N-methyltransferase EZH2 (Homo sapiens) (UniProt Q15910); test: Inhibition of EZH2 in human A549 cells assessed as increase in LPS-induced VEGF-A level for 24 hrs by multiplexing laser bead assay; in short: as §2
[20] = target: Histone-lysine N-methyltransferase EZH2 (Homo sapiens) (UniProt Q15910); test: Inhibition of EZH2 in human A549 cells assessed as increase in IFN-gamma-induced CXCL10 level for 24 hrs by ELISA; in short: as §4
[21] = target: Histone-lysine N-methyltransferase EZH2 (Homo sapiens) (UniProt Q15910); test: Inhibition of EZH2 in human A549 cells assessed as decrease in H3K27me3 levels at 2 uM after 6 hrs by Western blot analysis
[22] = target: Histone-lysine N-methyltransferase EZH2 (Homo sapiens) (UniProt Q15910); test: Inhibition of EZH2 in human A549 cells assessed as increase in LPS-induced IL-6 level for 24 hrs by ELISA; in short: as §4
[23] = target: Histone-lysine N-methyltransferase EZH2 (Homo sapiens) (UniProt Q15910); test: Inhibition of EZH2 in human HeLa cells assessed as effect on PITX2 mRNA level after 6 hrs by RT-PCR analysis; in short: as §1
[24] = target: Histone-lysine N-methyltransferase EZH2 (Homo sapiens) (UniProt Q15910); test: Inhibition of EZH2 in human HeLa cells assessed as effect on IRF1 mRNA level after 6 hrs by RT-PCR analysis; in short: as §1
[25] = target: Histone-lysine N-methyltransferase EZH2 (Homo sapiens) (UniProt Q15910); test: Inhibition of EZH2 in human A549 cells assessed as effect on PITX2 mRNA level after 6 hrs by RT-PCR analysis; in short: as §1
[26] = target: Histone-lysine N-methyltransferase EZH2 (Homo sapiens) (UniProt Q15910); test: Inhibition of EZH2 in human HeLa cells assessed as increase in IFN-gamma-induced SUZ12-repressed ISGs mRNA level after 6 hrs by RT-PCR analysis; in short: as §1
[27] = target: Histone-lysine N-methyltransferase EZH2 (Homo sapiens) (UniProt Q15910); test: Inhibition of EZH2 in human MCF7 cells assessed as effect on HPRT mRNA level after 6 hrs by RT-PCR analysis; in short: as §1

Chain of Histone-lysine N-methyltransferase EZH2 (Homo sapiens) (Q15910 whole entry, looked up): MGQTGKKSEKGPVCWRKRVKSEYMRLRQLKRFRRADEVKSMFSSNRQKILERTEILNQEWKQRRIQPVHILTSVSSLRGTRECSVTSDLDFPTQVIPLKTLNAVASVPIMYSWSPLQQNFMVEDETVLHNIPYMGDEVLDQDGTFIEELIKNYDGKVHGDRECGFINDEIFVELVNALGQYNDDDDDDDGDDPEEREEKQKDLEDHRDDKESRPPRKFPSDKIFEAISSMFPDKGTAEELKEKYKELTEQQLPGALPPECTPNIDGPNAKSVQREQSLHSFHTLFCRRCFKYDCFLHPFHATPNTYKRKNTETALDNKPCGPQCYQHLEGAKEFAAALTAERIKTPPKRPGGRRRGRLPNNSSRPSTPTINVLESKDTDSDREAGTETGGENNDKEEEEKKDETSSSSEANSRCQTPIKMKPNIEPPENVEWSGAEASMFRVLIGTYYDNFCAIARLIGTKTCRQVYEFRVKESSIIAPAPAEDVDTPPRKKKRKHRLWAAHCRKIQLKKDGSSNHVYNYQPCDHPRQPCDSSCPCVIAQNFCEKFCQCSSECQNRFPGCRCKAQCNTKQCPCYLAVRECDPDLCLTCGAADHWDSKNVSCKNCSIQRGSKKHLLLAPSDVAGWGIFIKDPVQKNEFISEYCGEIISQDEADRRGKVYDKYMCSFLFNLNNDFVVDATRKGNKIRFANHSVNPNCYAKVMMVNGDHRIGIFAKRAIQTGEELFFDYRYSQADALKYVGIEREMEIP

`CCCc1cc(C)[nH]c(=O)c1CNC(=O)c1cc(-c2ccc(N3CCN(C(C)C)CC3)nc2)cc2c1cnn2C(C)C` was tested, and the inhibition [1] was “inactive”, the inhibition [2] was “inactive” and the inhibition [3] was “Active”. The inhibition [4] was “Active”, the inhibition [5] was “Active” and the inhibition [6] was “Active”. For the same compound, the inhibition [7] was “Active”, the inhibition [8] was “Active” and the inhibition [9] was “inactive”. For the same compound, the inhibition [10] was “Active”, the inhibition [11] was “inactive” and the inhibition [12] was “Active”. The inhibition [13] was “inactive”, the inhibition [14] was “Active” and the inhibition [15] was “Active”. For the same compound, the inhibition [16] was “Active”, the inhibition [17] was “Active” and the inhibition [18] was “inactive”. The inhibition [19] was “Active”, the inhibition [20] was “Active” and the inhibition [21] was “Active”. The inhibition [22] was “Active”, the inhibition [23] was “inactive” and the inhibition [24] was “inactive”. For the same compound, the inhibition [25] was “inactive”, the inhibition [26] was “Active” and the inhibition [27] was “inactive”.
